From ChEMBL document CHEMBL3822375, “Preclinical Characterization of 3β-(N-Acetyl l-cysteine methyl ester)-2aβ,3-dihydrogaliellalactone (GPA512), a Prodrug of a Direct STAT3 Inhibitor for the Treatment of Prostate Cancer” (J Med Chem, 2016)

Assays:
Mus musculus [1] = assay: Cmax in mouse plasma assessed as galiellalactone level at 10 mg/kg, po by LC-MS/MS analysis; format: ADME, organism-based; design: dose 10 mg/kg, route oral; conditions: in vivo
Method in brief: (§1)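 Single dose to mice; oral, iv or ip as listed, in 5% DMSO/50 mM citrate buffer pH 4.0 (dosing solutions 0.5, 2 or 5 mg/mL). Oral dosing at 20 mL/kg. Terminal blood under barbiturate anaesthesia at eight time-points to 8 h, n=3 mice per time-point, EDTA plasma. Acetonitrile precipitation with internal standard, LC-MS/MS against plasma calibration lines. Non-compartmental analysis on mean data, trapezoidal AUC.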

Mus musculus [2] = assay: Tmax in mouse plasma assessed as galiellalactone level at 10 mg/kg, po by LC-MS/MS analysis; format: ADME, organism-based; conditions: in vivo
Mus musculus [3] = assay: Apparent half life in mouse plasma assessed as galiellalactone level at 10 mg/kg, po by LC-MS/MS analysis; format: ADME, organism-based; conditions: in vivo; method in brief: as §1
Mus musculus [4] = assay: AUC (0 to t) in mouse plasma assessed as galiellalactone level at 10 mg/kg, po by LC-MS/MS analysis; format: ADME, organism-based; conditions: in vivo; method in brief: as §1
Mus musculus [5] = assay: AUC (0 to infinity) in mouse plasma assessed as galiellalactone level at 10 mg/kg, po by LC-MS/MS analysis; format: ADME, organism-based; design: dose 10 mg/kg, route oral, time infinity; conditions: in vivo; method in brief: as §1
[6] = Chemical stability of the compound in phosphate buffer saline assessed as half life at 10 uM at pH 7.4 by LC-MS/MS analysis; format: physicochemical; conditions: phosphate buffered saline
Method in brief: (§2)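 Compound diluted from DMSO (or methanol) stock to 10 µM, 2% solvent final, n=2. Matrix was 0.1 M PBS pH 7.4, or […] HCl with 2 mg/mL NaCl adjusted to pH 1.2. Mixed on a shaker; sampled at nominal 5, 15, 30 and 60 min plus T=0. LC-MS/MS with internal standard; % remaining relative to T=0. Formation of parent also monitored.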

[7] = Antiproliferative activity against human DU145 cells after 72 hrs by WST-1 proliferation assay; format: functional, cell-based; conditions: DU-145, 72 h
Method in brief: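 Cells in RPMI-1640 (DU145, LNCaP, LNCaP-IL6+) or HAM's F-12 (PC3) with 10% FBS. DU145 and LNCaP-IL6+ seeded at 2 000 cells/well, LNCaP and PC3 at 5 000 cells/well, adhered 24 h, then exposed to compound for 72 h. WST-1 absorbance read at 450 nm with 630 nm reference. Background subtracted; expressed as percent of untreated cells.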

[8] = Half life of compound in acidic buffer at pH 1.2 at 10 uM by LC-MS analysis; format: physicochemical; method in brief: as §2

SMILES	Cmax (Mus musculus [1]) [ng/mL]	Tmax (Mus musculus [2]) [h]	t1/2(app) (Mus musculus [3]) [h]	AUCt (Mus musculus [4]) [µg/mL/min]	AUC (Mus musculus [5]) [µg/mL/min]	half-life at 10 µM [6] [h]	half-life at 10 µM [8] [h]	IC50 [7] [µM]
C[C@H]1C[C@H]2CC[C@H]3OC(=O)C([C@@H]1SC[C@H](N)C(=O)O)[C@@]23O (stereo partly drawn)						0.233	> 2.5	2.66
COC(=O)[C@H](CS[C@H]1C2C(=O)O[C@@H]3CC[C@H](C[C@@H]1C)[C@]23O)NC(=O)[C@@H](N)C(C)C (stereo partly drawn)	949	0.5	2.15	97	101	1.1		
CC(=O)N[C@@H](CS[C@H]1C2C(=O)O[C@@H]3CC[C@H](C[C@@H]1C)[C@]23O)C(N)=O (stereo partly drawn)						> 2.5		9.2
CCOC(=O)[C@H](CS[C@H]1C2C(=O)O[C@@H]3CC[C@H](C[C@@H]1C)[C@]23O)NC(C)=O (stereo partly drawn)	263	0.5	1.08	20	22			

Second part, led by results:

Cmax (Mus musculus [1]) [ng/mL]	Tmax (Mus musculus [2]) [h]	t1/2(app) (Mus musculus [3]) [h]	AUCt (Mus musculus [4]) [µg/mL/min]	AUC (Mus musculus [5]) [µg/mL/min]	half-life at 10 µM [6] [h]	half-life at 10 µM [8] [h]	SMILES	IC50 [7] [µM]
478	0.25	3.17	36	41			C[C@H]1C[C@H]2CC[C@H]3OC(=O)C([C@@H]1Sc1ccccc1)[C@@]23O (stereo partly drawn)	
					> 2.5		C[C@H]1C[C@H]2CC[C@H]3OC(=O)C([C@@H]1SCc1ccccc1)[C@@]23O (stereo partly drawn)	9.68
57	0.25	3.15	7.8	11			COC(=O)[C@H](CS[C@H]1C2C(=O)O[C@@H]3CC[C@H](C[C@@H]1C)[C@]23O)NC(=O)c1ccccc1F (stereo partly drawn)	
